Reference: ChEMBL document CHEMBL1158465, “Novel small molecule bradykinin B2 receptor antagonists” (J Med Chem, 2009)
pIC50: −log10 of the molar value.

Assays:
B2 bradykinin receptor [1] = molecular target: T1, B2 bradykinin receptor (Homo sapiens, UniProt P30411); experiment: Displacement of [3H]bradykinin from human recombinant B2 receptor expressed in HEK293 cells; assay type: cell-based
T1 sequence (P30411 whole entry): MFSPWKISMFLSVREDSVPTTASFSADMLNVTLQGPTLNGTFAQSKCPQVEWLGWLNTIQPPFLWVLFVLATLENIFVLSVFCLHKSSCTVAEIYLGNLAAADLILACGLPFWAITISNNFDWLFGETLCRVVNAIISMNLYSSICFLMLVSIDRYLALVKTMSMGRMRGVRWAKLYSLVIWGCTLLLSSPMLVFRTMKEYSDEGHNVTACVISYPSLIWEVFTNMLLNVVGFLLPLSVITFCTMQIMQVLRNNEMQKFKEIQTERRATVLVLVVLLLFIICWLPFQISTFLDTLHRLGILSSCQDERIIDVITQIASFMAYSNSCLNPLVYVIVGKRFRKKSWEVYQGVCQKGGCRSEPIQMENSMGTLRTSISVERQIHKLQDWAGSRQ

B2 bradykinin receptor [2] = molecular target: T1, B2 bradykinin receptor; experiment: Antagonist activity at B2 receptor in human HF15 cells assessed as inhibition of bradykinin-induced calcium mobilization; assay type: functional, cell-based
Cytochrome P450 3A4 = Cytochrome P450 3A4 (Homo sapiens, UniProt P08684); experiment: Inhibition of human CYP3A4 by microtiter plate assay; assay type: ADME
Chain of Cytochrome P450 3A4 (P08684 whole entry): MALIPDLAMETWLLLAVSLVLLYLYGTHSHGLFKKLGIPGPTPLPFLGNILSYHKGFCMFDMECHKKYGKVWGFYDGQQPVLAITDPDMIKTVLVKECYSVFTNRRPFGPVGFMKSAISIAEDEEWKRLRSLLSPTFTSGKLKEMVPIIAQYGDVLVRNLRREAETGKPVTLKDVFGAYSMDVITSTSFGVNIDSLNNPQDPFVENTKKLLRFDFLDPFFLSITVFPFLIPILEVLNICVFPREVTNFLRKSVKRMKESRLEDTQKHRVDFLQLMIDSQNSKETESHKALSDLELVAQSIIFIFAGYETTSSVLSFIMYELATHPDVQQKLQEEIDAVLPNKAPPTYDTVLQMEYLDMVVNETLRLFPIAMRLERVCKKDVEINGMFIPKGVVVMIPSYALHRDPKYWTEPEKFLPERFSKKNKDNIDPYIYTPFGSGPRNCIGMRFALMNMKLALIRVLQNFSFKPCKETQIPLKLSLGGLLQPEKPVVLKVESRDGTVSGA

[3] = Metabolic stability in human liver microsomes at 1 uM by HPLC; assay type: ADME, Microsome; settings: read-out: Stability
Method in brief: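 Test compound was incubated with liver microsomes for 30 min. Stability is expressed as the percentage of parent compound remaining at the end of incubation.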

Cytochrome P450 2C19 = Cytochrome P450 2C19 (Homo sapiens, UniProt P33261); experiment: Inhibition of human CYP2C19 by microtiter plate assay; assay type: ADME
Chain of Cytochrome P450 2C19 (P33261 whole entry): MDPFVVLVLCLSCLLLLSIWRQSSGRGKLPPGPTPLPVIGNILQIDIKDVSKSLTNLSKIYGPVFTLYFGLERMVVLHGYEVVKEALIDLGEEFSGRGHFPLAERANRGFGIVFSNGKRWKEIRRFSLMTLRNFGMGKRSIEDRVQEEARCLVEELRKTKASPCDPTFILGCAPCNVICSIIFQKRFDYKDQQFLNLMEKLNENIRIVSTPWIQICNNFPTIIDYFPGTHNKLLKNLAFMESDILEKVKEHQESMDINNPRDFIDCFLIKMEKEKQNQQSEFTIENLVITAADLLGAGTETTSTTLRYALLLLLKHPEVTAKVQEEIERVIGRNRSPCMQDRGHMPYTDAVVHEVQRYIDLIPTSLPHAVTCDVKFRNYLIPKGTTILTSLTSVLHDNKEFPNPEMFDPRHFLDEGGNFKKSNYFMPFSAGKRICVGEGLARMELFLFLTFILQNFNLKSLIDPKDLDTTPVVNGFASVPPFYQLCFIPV

[4] = Oral bioavailability in Wistar rat at 1 mg/kg; assay type: ADME, organism-based; settings: in vivo
[5] = Clearance in Wistar rat at 1 mg/kg, iv or 1 mg/kg, po; assay type: ADME, organism-based; settings: in vivo
[6] = Terminal half life in Wistar rat at 1 mg/kg, iv or 1 mg/kg, po; assay type: ADME, organism-based; settings: in vivo, read-out: beta t1/2

SMILES | pIC50 (B2 bradykinin receptor [1]) | pIC50 (B2 bradykinin receptor [2]) | further results
Cc1cc(-c2ccnn2C)c2cccc(OCc3c(Cl)cncc3COc3ccccn3)c2n1 | 6.85 | 6.59 | –
Cc1cc(-c2ccnn2C)c2cccc(OCc3c(C)ccnc3CNC(=O)C3CCCCC3)c2n1 | 8.00 | 8.74 | pIC50 (Cytochrome P450 3A4): 5.60; remaining at 1 µM [3]: 17%; pIC50 (Cytochrome P450 2C19): 5.80
Cc1cc(-c2nccs2)c2cccc(OCc3c(Cl)cncc3Cl)c2n1 | 6.38 | 6.32 | –
Cc1cc(-c2ccnn2C)c2cccc(OCc3c(C)ccnc3Cn3cccc(C(F)(F)F)c3=O)c2n1 | 8.06 | 9.27 | pIC50 (Cytochrome P450 3A4): < 5.30; remaining at 1 µM [3]: 45%; pIC50 (Cytochrome P450 2C19): < 5.30
Cc1cc(-c2n[nH]cc2C)c2cccc(OCc3c(Cl)cncc3Cl)c2n1 | 6.96 | 6.41 | remaining at 1 µM [3]: 19%
Cc1cc(-c2nscc2C)c2cccc(OCc3c(Cl)cncc3Cl)c2n1 | 7.70 | 7.15 | –
Cc1cc(-c2ccnn2C)c2cccc(OCc3c(Cl)cncc3Cn3ccccc3=O)c2n1 | 8.29 | 8.44 | –
Cc1cc(-c2cncn2C)c2cccc(OCc3c(Cl)cncc3Cl)c2n1 | 5.36 | – | –
Cc1cc(-c2ncc(C)n2C)c2cccc(OCc3c(Cl)cncc3Cl)c2n1 | 6.70 | 5.47 | –
Cc1cc(-c2nccn2C)c2cccc(OCc3c(Cl)cncc3Cl)c2n1 | 7.05 | 6.12 | –
Cc1cc(-c2ccnn2C)c2cccc(OCc3c(Cl)cncc3CCC(N)=O)c2n1 | 7.48 | 6.72 | –
CC(=O)OCc1cncc(Cl)c1C(=O)c1cccc2c(-c3ccnn3C)cc(C)nc12 | 8.22 | 6.59 | –
Cc1cc(-c2ccnn2C)c2cccc(OCc3c(Cl)cncc3Cl)c2n1 | 7.30 | 6.74 | remaining at 1 µM [3]: 7%
Cc1cc(-n2cccn2)c2cccc(OCc3c(Cl)cncc3Cl)c2n1 | 7.49 | 6.04 | –
Cc1cc(-c2ccnn2C)c2cccc(OCc3c(Cl)cncc3[S+]([O-])CC(=O)N(C)C)c2n1 (configuration not stated) | 7.43 | 7.12 | –
Cc1cc(-c2ncnn2C)c2cccc(OCc3c(Cl)cncc3Cl)c2n1 | 7.17 | 5.62 | –
Cc1cc(-c2ncsc2C)c2cccc(OCc3c(Cl)cncc3Cl)c2n1 | 7.19 | 6.40 | –
Cc1cc(-c2ncsc2Cl)c2cccc(OCc3c(Cl)cncc3Cl)c2n1 | 6.68 | 6.14 | remaining at 1 µM [3]: 35%
Cc1cc(-c2nncn2C)c2cccc(OCc3c(Cl)cncc3Cl)c2n1 | 5.15 | – | –
Cc1cc(-c2ccnn2C)c2cccc(OCc3c(Cl)cncc3CNC(=O)N(C)C)c2n1 | 8.18 | 8.55 | –
Cc1cc(-c2[nH]ncc2C)c2cccc(OCc3c(C)ccnc3Cn3cccc(C(F)(F)F)c3=O)c2n1 | 8.06 | 8.96 | pIC50 (Cytochrome P450 3A4): 5.42; remaining at 1 µM [3]: 21%; bioavailability [4]: > 17%; clearance [5]: 21 mL/min/kg; pIC50 (Cytochrome P450 2C19): < 5.30; half-life [6]: 1.12 h
Cc1cc(-c2scnc2C)c2cccc(OCc3c(Cl)cncc3Cl)c2n1 | 6.96 | 7.17 | –
Cc1cc(-c2cn[nH]c2C)c2cccc(OCc3c(Cl)cncc3Cl)c2n1 | 5.44 | 5.20 | –
Cc1cc(-c2ccnn2C)c2cccc(OCc3c(Cl)cncc3SCC(=O)N(C)C)c2n1 | 8.12 | 7.62 | –
Cc1cc(C)c2cccc(OCc3c(Cl)ccc(S(=O)(=O)NC4(C(=O)N5CCN(C(=O)[C@@H](N)CCC[N+](C)(C)C)CC5)CCOCC4)c3Cl)c2n1 [FASITIBANT CHLORIDE] | 10.30 | – | –
